Measurements of several laboratories.
Protocols differ between the studies behind these lines. Converted amounts (≈) assume the structure as drawn.

`CC[C@H](C)[C@H]1C(=O)N[C@H]([C@H](C)O)C(=O)NCC(=O)N[C@@H](CC(C)C)C(=O)N2CCC[C@H]2C(=O)N[C@@H](Cc2ccc(O)cc2)C(=O)N[C@H](CC(C)C)C(=O)N2CCC[C@@H]2C(=O)NCC(=O)N[C@@H](Cc2ccc(O)cc2)C(=O)N1C` has a solubility of 933 µM (≈ 1020 µg/mL) (aqueous buffer; 18 h, pH 7.4).
`C/C=C1/CN2CC[C@@]34c5cc(O)ccc5N(C)[C@]35OC[C@@]4(C(=O)OC)[C@H]1C[C@H]25` gave a Papp B→A of 30.9 ×10⁻⁶ cm/s (Caco-2; 10 µM, 2 h, pH 7.4).
With `Cl.Cn1c(=O)n(CCCCN2CCC3(CC2)OCc2ccccc23)c2ccccc21` the tissue/plasma ratio was 0.48 (male Sprague-Dawley rat, brain; intravenous, 10 mg/kg).
With `CC(c1cncnc1)n1c(=S)[nH]c2ccc(Cl)cc2c1=O` (centres unmarked) the Papp B→A was 38.4 ×10⁻⁶ cm/s (Caco-2; 10 µM, 90 min, pH 7.4).
`COc1cc(C2C3=C(COC3=O)N(CCO)c3cc4c(cc32)CCC4)cc(OC)c1OC` (centres unmarked) has an MTD of no less than 400 mg/kg (general toxicity; female C57BL/6 mouse; intraperitoneal, single dose).
`O=c1c2cc(Cl)c(CO)cc2[nH]c(=S)n1Cc1cncnc1` has a Papp A→B of 14 ×10⁻⁶ cm/s (Caco-2; 10 µM, 90 min, pH 7.4).
For `CC=CCC(C)C1OC(=O)C(C(C)C)N(C)C(=O)C(CC(C)C)N(C)C(=O)C(CC(C)C)N(C)C(=O)C(C)NC(=O)C(C)NC(=O)C(CC(C)C)N(C)C(=O)C(C(C)C)NC(=O)C(CC(C)C)N(C)C(=O)CN(C)C(=O)C(CC)NC(=O)C1NC` (centres unmarked), the solubility was 91 µM (≈ 109 µg/mL) (aqueous buffer; 18 h, pH 7.4).
`C/C=C1/CN2CC[C@]34C(=C(C(=O)OC)[C@H]1C[C@H]23)Nc1ccccc14` has a Papp A→B of 38.1 ×10⁻⁶ cm/s (Caco-2; 10 µM, 2 h, pH 7.4).
